Assay results: ChEMBL document CHEMBL3994605, “Synthesis and biological evaluation of curcumin inspired indole analogues as tubulin polymerization inhibitors” (Eur J Med Chem, 2017)
Counter-ions that a name gives are not always drawn.

Columns and labels:
BT-549 [1] = assay: Antiproliferative activity against human BT549 cells after 48 hrs by MTT assay; type: functional, cell-based; conditions: BT-549, 48 h
Summary of the method: (§1)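 MTT read-out. Cells were seeded at 5 × 10^3 per well in DMEM or RPMI with 10% FBS and grown 24 h at 37 °C in CO2. Compound dilutions in medium, with vehicle control, were then added for 48 h. MTT (0.5 mg/mL in medium) was given for 4 h, formazan was dissolved in DMSO, and A570 was read. IC50 was taken from concentration–response curves as mean ± SD of three experiments run in triplicate.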

4T1 = assay: Antiproliferative activity against mouse 4T1 cells after 48 hrs by MTT assay; type: functional, cell-based; conditions: 4T1, 48 h; summary of the method: as §1
MDA-MB-231 [2] = assay: Antiproliferative activity against human MDA-MB-231 cells after 48 hrs by MTT assay; type: functional, cell-based; conditions: MDA-MB-231, 48 h; summary of the method: as §1
HGC-27 = assay: Antiproliferative activity against human HGC27 cells after 48 hrs by MTT assay; type: functional, cell-based; conditions: HGC-27, 48 h; summary of the method: as §1
A549 = assay: Antiproliferative activity against human A549 cells after 48 hrs by MTT assay; type: functional, cell-based; conditions: A549, 48 h; summary of the method: as §1
PC-3 [3] = assay: Antiproliferative activity against human PC3 cells after 48 hrs by MTT assay; type: functional, cell-based; conditions: PC-3, 48 h; summary of the method: as §1
DU-145 [4] = assay: Antiproliferative activity against human DU145 cells after 48 hrs by MTT assay; type: functional, cell-based; conditions: DU-145, 48 h; summary of the method: as §1
HeLa = assay: Antiproliferative activity against human HeLa cells after 48 hrs by MTT assay; type: functional, cell-based; summary of the method: as §1
BT-549 [5] = assay: Potency index, ratio of curcumin IC50 to compound IC50 for human BT549 cells; type: functional
PC-3 [6] = assay: Potency index, ratio of curcumin IC50 to compound IC50 for human PC3 cells; type: functional
MDA-MB-231 [7] = assay: Potency index, ratio of curcumin IC50 to compound IC50 for human MDA-MB-231 cells; type: functional
DU-145 [8] = assay: Potency index, ratio of curcumin IC50 to compound IC50 for human DU145 cells; type: functional
Sus scrofa = organism: Sus scrofa; assay: Inhibition of porcine brain tubulin polymerization assessed as reduction in incorporation of fluorescent reporter at 10 uM by fluorescence based assay relative to control
Summary of the method: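 Cell-free mix contained porcine brain tubulin (2 mg/mL) in 80 mM PIPES pH 6.9 with 2.0 mM MgCl2, 0.5 mM EGTA, 1.0 mM GTP and glycerol, with or without compound. Polymerization was tracked as a time-dependent fluorescence rise from reporter incorporation (ex 360, em 440 nm), with nocodazole as positive control. Inhibition was scored versus the untreated control. For IC50, the concentration giving 50% inhibition of assembly was used.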

Row | SMILES | IC50 (BT-549 [1]) | IC50 (4T1) | IC50 (MDA-MB-231 [2]) | IC50 (HGC-27) | IC50 (A549) | IC50 (PC-3 [3]) | IC50 (DU-145 [4]) | IC50 (HeLa) | Ratio IC50 (BT-549 [5]) | Ratio IC50 (PC-3 [6]) | Ratio IC50 (MDA-MB-231 [7]) | Ratio IC50 (DU-145 [8]) | inhibition (Sus scrofa)
1 | O=C(/C=C/c1ccc(Cl)cc1)/C=C/c1c[nH]c2ccccc12 | 30.1 µM | 40.2 µM | 50.2 µM | 50 µM | > 50 µM | > 50 µM | > 50 µM | 25.2 µM |  |  |  |  | 
2 | COc1ccc(/C=C/C(=O)/C=C/c2cn(Cc3ccc(Cl)cc3)c3ccccc23)cc1 | 50.4 µM | > 50 µM | > 50 µM | > 50 µM | > 50 µM | > 50 µM | > 50 µM | 50 µM |  |  |  |  | 
3 | COc1ccc(OC)c(/C=C/C(=O)/C=C/c2cn(Cc3ccc(F)cc3)c3ccccc23)c1 | 50.1 µM | > 50 µM | > 50 µM | > 50 µM | > 50 µM | > 50 µM | > 50 µM | 50.9 µM |  |  |  |  | 
4 | COc1ccc(/C=C/C(=O)/C=C/c2cn(Cc3ccccc3)c3ccccc23)cc1 | 40.1 µM | 50.2 µM | > 50 µM | > 50 µM | > 50 µM | > 50 µM | > 50 µM | > 50 µM |  |  |  |  | 
5 | COc1cc(OC)c(/C=C/C(=O)/C=C/c2c[nH]c3ccccc23)c(OC)c1 | 10.5 µM | 13.9 µM | 46.4 µM |  |  | 3.12 µM |  |  | 2.4 | 3.9 | 0.3 |  | 
6 | COc1cc(OC)c(/C=C/C(=O)/C=C/c2cn(Cc3ccc(C(F)(F)F)cc3)c3ccccc23)c(OC)c1 | > 50 µM | > 50 µM | > 50 µM | > 50 µM | > 50 µM | > 50 µM | > 50 µM | > 50 µM |  |  |  |  | 
7 | COc1cc(OC)c(/C=C/C(=O)/C=C/c2cn(Cc3ccccc3)c3ccccc23)c(OC)c1 | > 50 µM | > 50 µM | > 50 µM | > 50 µM | > 50 µM | > 50 µM | > 50 µM | 50.1 µM |  |  |  |  | 
8 | COc1ccc(/C=C/C(=O)/C=C/c2cn(Cc3ccc(OC(F)(F)F)cc3)c3ccccc23)cc1OC | 50.1 µM | > 50 µM | > 50 µM | > 50 µM | > 50 µM | > 50 µM | > 50 µM | 50.5 µM |  |  |  |  | 
9 | O=C(/C=C/c1ccc(Cl)cc1)/C=C/c1cn(Cc2ccccc2)c2ccccc12 | > 50 µM | > 50 µM | > 50 µM | > 50 µM | > 50 µM | > 50 µM | > 50 µM | > 50 µM |  |  |  |  | 
10 | COc1ccc(/C=C/C(=O)/C=C/c2cn(Cc3ccc(F)cc3)c3ccccc23)cc1 | > 50 µM | > 50 µM | > 50 µM | > 50 µM | > 50 µM | > 50 µM | > 50 µM | > 50 µM |  |  |  |  | 
11 | COc1cc(/C=C/C(=O)CC(=O)/C=C/c2ccc(O)c(OC)c2)ccc1O [CURCUMIN] | 24.9 µM |  | 15.8 µM |  |  | 12.2 µM | 28.4 µM | 25.4 µM |  |  |  |  | 
12 | COc1cc(OC)c(/C=C/C(=O)/C=C/c2cn(Cc3ccc(Cl)cc3)c3ccccc23)c(OC)c1 | > 50 µM | > 50 µM | > 50 µM | > 50 µM | > 50 µM | > 50 µM | > 50 µM | 40.9 µM |  |  |  |  | 
13 | COc1cc(OC)c(OC)cc1/C=C/C(=O)/C=C/c1cn(Cc2ccc(F)cc2)c2ccccc12 | 25.1 µM | 25.2 µM | > 50 µM | 40.2 µM | 50.1 µM | > 50 µM | > 50 µM | 30.7 µM |  |  |  |  | 
14 | COc1ccc(/C=C/C(=O)/C=C/c2cn(Cc3ccc(F)cc3)c3ccccc23)cc1OC | 30.1 µM | 40 µM | > 50 µM | 50.3 µM | > 50 µM | > 50 µM | > 50 µM | > 50 µM |  |  |  |  | 
15 | COc1cc(OC)c(/C=C/C(=O)/C=C/c2cn(Cc3ccc(F)cc3)c3ccccc23)c(OC)c1 | > 50 µM | > 50 µM | > 50 µM | 50.8 µM | > 50 µM | > 50 µM | > 50 µM | > 50 µM |  |  |  |  | 
16 | COc1ccc(/C=C/C(=O)/C=C/c2c[nH]c3ccccc23)cc1OC | 4.69 µM | 21.9 µM | 15.7 µM | 7.45 µM | 30.2 µM | 5.52 µM | 13.3 µM | 6.44 µM | 5.3 | 2.2 | 1 | 2.1 | 39.7%
17 | COc1cc(OC)c(OC)cc1/C=C/C(=O)/C=C/c1cn(Cc2ccc(C(F)(F)F)cc2)c2ccccc12 | 25.2 µM | 25.9 µM | > 50 µM | 40.1 µM | > 50 µM | > 50 µM | > 50 µM | 50.6 µM |  |  |  |  | 
18 | COc1ccc(/C=C/C(=O)/C=C/c2cn(Cc3cccc(F)c3)c3ccccc23)cc1 | 40.4 µM | > 50 µM | > 50 µM | > 50 µM | > 50 µM | > 50 µM | > 50 µM | > 50 µM |  |  |  |  | 
19 | COc1cc(OC)c(OC)cc1/C=C/C(=O)/C=C/c1cn(Cc2ccccc2)c2ccccc12 | 40.6 µM | 40.8 µM | > 50 µM | > 50 µM | > 50 µM | > 50 µM | > 50 µM | 50.1 µM |  |  |  |  | 
20 | COc1ccc(OC)c(/C=C/C(=O)/C=C/c2cn(Cc3ccc(C(F)(F)F)cc3)c3ccccc23)c1 | > 50 µM | > 50 µM | > 50 µM | > 50 µM | > 50 µM | > 50 µM | > 50 µM | > 50 µM |  |  |  |  | 
21 | CC[C@]1(O)C[C@H]2CN(CCc3c([nH]c4ccccc34)[C@@](C(=O)OC)(c3cc4c(cc3OC)N(C=O)[C@H]3[C@@](O)(C(=O)OC)[C@H](OC(C)=O)[C@]5(CC)C=CCN6CC[C@]43[C@@H]65)C2)C1 [VINCRISTINE SULFATE] | 0.0547 µM |  | 0.117 µM |  | 0.172 µM | 0.0276 µM | 0.0723 µM |  |  |  |  |  | 
22 | COc1ccc(/C=C/C(=O)/C=C/c2c[nH]c3ccccc23)cc1 | 31.4 µM | 21.6 µM | 32 µM | 24 µM | 45.1 µM | 3.51 µM | 13.6 µM |  |  |  |  |  | 
23 | COc1cc(OC)c(/C=C/C(=O)/C=C/c2cn(Cc3cccc(F)c3)c3ccccc23)c(OC)c1 | > 50 µM | > 50 µM | > 50 µM | > 50 µM | > 50 µM | > 50 µM | > 50 µM | 40.1 µM |  |  |  |  | 
24 | COc1ccc(OC)c(/C=C/C(=O)/C=C/c2cn(Cc3ccccc3)c3ccccc23)c1 | > 50 µM | > 50 µM | > 50 µM | > 50 µM | > 50 µM | > 50 µM | > 50 µM | > 50 µM |  |  |  |  | 
25 | COc1ccc(/C=C/C(=O)/C=C/c2cn(Cc3ccc(C(F)(F)F)cc3)c3ccccc23)cc1 | > 50 µM | > 50 µM | > 50 µM | > 50 µM | > 50 µM | > 50 µM | > 50 µM | > 50 µM |  |  |  |  | 
